Measurements published in ChEMBL document CHEMBL3804761, “Synthesis of a stable and orally bioavailable englerin analogue” (Bioorg Med Chem Lett, 2016).

Experiments:
Format in all cases: functional
NCI-H460 = experiment: Growth inhibition of human NCI-H460 cells incubated for 48 hrs by sulforhodamine B assay; conditions: NCI-H460, 48 h
Procedure, shortened: (§1)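 NCI 60-cell-line panel, standard protocol. Cells exposed to compound for two days, growth read by sulforhodamine B staining. Tested at five 10-fold dilutions, top concentration 100 µM, to give dose-response curves.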

[1] = Growth inhibition of human RXF393 cells assessed as cell growth at 10 uM incubated for 48 hrs by sulforhodamine B assay relative to control; conditions: RXF 393, 48 h, read-out: Activity
Procedure, shortened: (§2)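 Run in the standard NCI 60-cell-line screen. Cells were exposed to drug for two days, and the read-out was sulforhodamine B staining. Compound was tested at a single final concentration of 10 µM in every line, and results are reported as growth percent.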

[2] = Growth inhibition of human BT549 cells assessed as cell growth at 10 uM incubated for 48 hrs by sulforhodamine B assay relative to control; conditions: BT-549, 48 h, read-out: Activity; procedure, shortened: as §2
[3] = Growth inhibition of human LOXIMVI cells assessed as cell growth at 10 uM incubated for 48 hrs by sulforhodamine B assay relative to control; conditions: LOX IMVI, read-out: Activity
Procedure, shortened: (§3)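 Single-dose screen in the NCI 60-cell-line panel at one final concentration of 10 µM. Two-day drug exposure with a sulforhodamine B endpoint. Values are growth percent for each cell line.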

HT-29 [4] = experiment: Growth inhibition of human HT-29 cells incubated for 48 hrs by sulforhodamine B assay; conditions: HT-29, 48 h; procedure, shortened: as §1
[5] = Growth inhibition of human Caki1 cells incubated for 48 hrs by sulforhodamine B assay; conditions: CAKI-1, 48 h; procedure, shortened: as §1
[6] = Growth inhibition of human HCC2998 cells incubated for 48 hrs by sulforhodamine B assay; conditions: HCC 2998, 48 h; procedure, shortened: as §1
[7] = Growth inhibition of human OVCAR8 cells assessed as cell growth at 10 uM incubated for 48 hrs by sulforhodamine B assay relative to control; conditions: OVCAR-8, 48 h, read-out: Activity; procedure, shortened: as §2
[8] = Growth inhibition of human HOP92 cells assessed as cell growth at 10 uM incubated for 48 hrs by sulforhodamine B assay relative to control; conditions: HOP-92, 48 h, read-out: Activity; procedure, shortened: as §3
786-0 = experiment: Growth inhibition of human 786-0 cells incubated for 48 hrs by sulforhodamine B assay; conditions: 786-0, 48 h; procedure, shortened: as §1
SR = experiment: Growth inhibition of human SR cells assessed as cell growth at 10 uM incubated for 48 hrs by sulforhodamine B assay relative to control; conditions: read-out: Activity; procedure, shortened: as §2
[9] = Growth inhibition of human HCC2998 cells assessed as cell growth at 10 uM incubated for 48 hrs by sulforhodamine B assay relative to control; conditions: HCC 2998, 48 h, read-out: Activity; procedure, shortened: as §3
A549 = experiment: Growth inhibition of human A549/ATCC cells incubated for 48 hrs by sulforhodamine B assay; conditions: A549, 48 h; procedure, shortened: as §1
[10] = Growth inhibition of human UACC257 cells assessed as cell growth at 10 uM incubated for 48 hrs by sulforhodamine B assay relative to control; conditions: UACC-257, 48 h, read-out: Activity
Procedure, shortened: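 NCI 60-cell line standard protocol, one-dose screen: single final concentration 10 µM, 2-day drug exposure, sulforhodamine B (SRB) endpoint; read-out is growth percent relative to untreated control.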

ACHN [11] = experiment: Growth inhibition of human ACHN cells assessed as cell growth at 10 uM incubated for 48 hrs by sulforhodamine B assay relative to control; conditions: read-out: Activity; procedure, shortened: as §2
MDA-MB-468 = experiment: Growth inhibition of human MDA-MB-468 cells assessed as cell growth at 10 uM incubated for 48 hrs by sulforhodamine B assay relative to control; conditions: MDA-MB-468, 48 h, read-out: Activity; procedure, shortened: as §2
[12] = Growth inhibition of human COLO205 cells assessed as cell growth at 10 uM incubated for 48 hrs by sulforhodamine B assay relative to control; conditions: COLO 205, 48 h, read-out: Activity; procedure, shortened: as §2
[13] = Growth inhibition of human HL-60(TB) cells incubated for 48 hrs by sulforhodamine B assay; conditions: HL-60, 48 h; procedure, shortened: as §1
[14] = Growth inhibition of human HOP62 cells assessed as cell growth at 10 uM incubated for 48 hrs by sulforhodamine B assay relative to control; conditions: HOP-62, 48 h, read-out: Activity; procedure, shortened: as §2
K562 = experiment: Growth inhibition of human K562 cells assessed as cell growth at 10 uM incubated for 48 hrs by sulforhodamine B assay relative to control; conditions: K562, 48 h, read-out: Activity; procedure, shortened: as §2
[15] = Growth inhibition of human COLO205 cells incubated for 48 hrs by sulforhodamine B assay; conditions: COLO 205, 48 h; procedure, shortened: as §1
HT-29 [16] = experiment: Growth inhibition of human HT-29 cells assessed as cell growth at 10 uM incubated for 48 hrs by sulforhodamine B assay relative to control; conditions: HT-29, 48 h, read-out: Activity; procedure, shortened: as §2
ACHN [17] = experiment: Growth inhibition of human ACHN cells incubated for 48 hrs by sulforhodamine B assay; procedure, shortened: as §1
[18] = Growth inhibition of human DU145 cells assessed as cell growth at 10 uM incubated for 48 hrs by sulforhodamine B assay relative to control; conditions: DU-145, 48 h, read-out: Activity; procedure, shortened: as §2
NCI/ADR-RES = experiment: Growth inhibition of human NCI/ADR-RES cells assessed as cell growth at 10 uM incubated for 48 hrs by sulforhodamine B assay relative to control; conditions: read-out: Activity; procedure, shortened: as §2
A498 = experiment: Growth inhibition of human A498 cells assessed as cell growth at 10 uM incubated for 48 hrs by sulforhodamine B assay relative to control; conditions: A498, 48 h, read-out: Activity
KM12 = experiment: Growth inhibition of human KM12 cells incubated for 48 hrs by sulforhodamine B assay; conditions: KM12, 48 h; procedure, shortened: as §1
SK-MEL-2 = experiment: Growth inhibition of human SK-MEL-2 cells assessed as cell growth at 10 uM incubated for 48 hrs by sulforhodamine B assay relative to control; conditions: SK-MEL-2, 48 h, read-out: Activity; procedure, shortened: as §2
[19] = Growth inhibition of human BT549 cells incubated for 48 hrs by sulforhodamine B assay; conditions: BT-549, 48 h; procedure, shortened: as §1
[20] = read-out: pLC50 (the source's name) (converted)

## C/C(=C\C(=O)O[C@H]1[C@@H]2[C@H](C)CC[C@H]2[C@]2(C)O[C@@]1(C(C)C)C[C@H]2NC(=O)CO)c1ccccc1
NCI-H460
  GI50: 38 µM
NCI-H460; [20]
  CC50: > 100 µM
NCI-H460; read-out: pTGI (converted)
  TGI: > 100 µM
[1]
  growth at 10 µM: 73.5%
[2]
  growth at 10 µM: 117%
[3]
  growth at 10 µM: 100%
HT-29 [4]
  GI50: 40.7 µM
  LC50: > 100 µM
HT-29 [4]; read-out: pTGI (converted)
  TGI: > 100 µM
[5]
  GI50: 40.7 µM
  LC50: > 100 µM
[5]; read-out: pTGI (converted)
  TGI: > 100 µM
[6]
  GI50: 34.7 µM
  LC50: > 100 µM
[6]; read-out: pTGI (converted)
  TGI: > 100 µM
[7]
  growth at 10 µM: 61.2%
[8]
  growth at 10 µM: 87.1%
786-0
  GI50: 33.9 µM
  LC50: > 100 µM
786-0; read-out: pTGI (converted)
  TGI: > 100 µM
SR
  growth at 10 µM: 117%
[9]
  growth at 10 µM: 104%
A549
  GI50: 47.9 µM
  LC50: > 100 µM
A549; read-out: pTGI (converted)
  TGI: > 100 µM
[10]
  growth at 10 µM: 92.4%
ACHN [11]
  growth at 10 µM: 27.9%
MDA-MB-468
  growth at 10 µM: 101%
[12]
  growth at 10 µM: 107%
[13]
  GI50: 17.8 µM
[13]; [20]
  CC50: > 100 µM
[13]; read-out: pTGI (converted)
  TGI: 61.7 µM
[14]
  growth at 10 µM: 97.6%
K562
  growth at 10 µM: 92.3%
[15]
  GI50: 22.9 µM
[15]; [20]
  CC50: > 100 µM
[15]; read-out: pTGI (converted)
  TGI: 83.2 µM
HT-29 [16]
  growth at 10 µM: 98.7%
ACHN [17]
  GI50: 3.31 µM
  LC50 (concentration killing 50% of cells): > 100 µM
ACHN [17]; read-out: pTGI (converted)
  TGI: 16.2 µM
[18]
  growth at 10 µM: 119%
NCI/ADR-RES
  growth at 10 µM: 72.2%
A498
  growth at 10 µM: -24.6%
KM12
  GI50: 33.9 µM
  LC50: > 100 µM
KM12; read-out: pTGI (converted)
  TGI: > 100 µM
SK-MEL-2
  growth at 10 µM: 104%
[19]
  GI50: 22.4 µM
[19]; [20]
  CC50: > 100 µM
[19]; read-out: pTGI (converted)
  TGI: 69.2 µM
